Active and inactive are the calls of the source.
How the values were obtained:
[1] = target: T1, Growth factor receptor-bound protein 2 (Homo sapiens, UniProt P62993); assay: Binding affinity to wild type human Grb2 SH3C domain at 50 to 100 uM by SPR assay
In short: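 Untagged Grb2 SH3C was amine-coupled to a CM5 chip at about 1500 RU. Compounds at 50 and 100 µM in HBS-N (10 mM Hepes pH 7.4, 150 mM NaCl) with 5% DMSO and 0.01% Tween 20 were injected for 120 s at 40 µL/min and 25 °C. Responses were double-referenced. Binders were defined by a response of at least 5 RU at 100 µM, derived from a KD cutoff of ≤1 mM.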
Target sequence in this assay (P62993 whole entry, looked up, the tested form may be a part): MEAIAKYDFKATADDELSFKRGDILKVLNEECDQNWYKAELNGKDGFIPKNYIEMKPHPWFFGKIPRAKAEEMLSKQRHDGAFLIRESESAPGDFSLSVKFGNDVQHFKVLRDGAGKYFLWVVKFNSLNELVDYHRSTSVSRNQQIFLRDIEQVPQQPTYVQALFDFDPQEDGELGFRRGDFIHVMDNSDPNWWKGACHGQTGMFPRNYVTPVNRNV

[2] = target: T1, Growth factor receptor-bound protein 2; assay: Binding affinity to GST-tagged Grb2 SH3C domain (unknown origin) using biotinylated Gab2b peptide as substrate at 5 mM by SDS-PAGE analysis
In short: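 Purified GST–Grb2 SH3C (10 µg/sample) was pre-incubated with compound at 5 mM, in duplicate, for 2 h at 4 °C. Streptavidin beads carrying biotinylated Gab2b peptide were then added for 30 min. After PBS-T washes, bound protein was resolved by SDS-PAGE, Coomassie-stained and scored by densitometry relative to the no-inhibitor control (100%).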
Target sequence in this assay (P62993 whole entry, looked up, the tested form may be a part): as above

[3] = target: T1, Growth factor receptor-bound protein 2; assay: Binding affinity to wild type human Grb2 SH3C domain at > 200 uM by SPR assay
Target sequence in this assay (P62993 whole entry, looked up, the tested form may be a part): as above

[4] = target: T1, Growth factor receptor-bound protein 2; assay: Binding affinity to Grb2 SH3C domain (unknown origin) at 1 mM by isothermal titration calorimetry
In short: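 ITC at 25 °C used 20 µM purified Grb2 SH3C in the cell, in 50 mM Hepes pH 7.5, 50 mM NaCl, 0.5% DMSO. Compound at 1 mM in the same buffer was titrated in: one 4 µL injection followed by 18 injections of 15 µL.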
Target sequence in this assay (P62993 whole entry, looked up, the tested form may be a part): as above

[5] = target: T1, Growth factor receptor-bound protein 2; assay: Competitive inhibition of GST-tagged Grb2 SH3C domain (unknown origin)-Gab2 interaction incubated 2 hrs prior to biotinylated Gab2b peptide addition measured after 30 mins by SDS-PAGE analysis
In short: (§1)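 Concentration-response format of the bead pull-down. GST–Grb2 SH3C (10 µg) was pre-incubated 2 h at 4 °C with increasing compound concentrations in Tris pH 7.5 buffer containing 5% DMSO. Biotin-Gab2b peptide–streptavidin beads were added for 30 min. Bound protein was measured by SDS-PAGE/Coomassie densitometry, normalized to the no-inhibitor sample, and fitted to a sigmoidal inhibition model by nonlinear regression. Gels represent 4–6 repeats.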
Target sequence in this assay (P62993 whole entry, the tested form may be a part): as the sequence (P62993 whole entry, looked up, the tested form may be a part) above

[6] = target: T1, Growth factor receptor-bound protein 2; assay: Inhibition of GST-tagged Grb2 SH3C domain (unknown origin)-Gab2 interaction up to 20 mM incubated 2 hrs prior to biotinylated Gab2b peptide addition measured after 30 mins by SDS-PAGE analysis; in short: as §1
Target sequence in this assay (P62993 whole entry, looked up, the tested form may be a part): as above

Compound | Activity [2] | other results
Cc1ccc(O)c(C2CC(=O)NC(N)=N2)c1 (configuration not stated) | inactive | Activity [1]: Active
CN1CC(=O)N=C(N)N=C1N | inactive | –
CC1(C)N=C(N)N=C(N)N1c1cccc(/C=C/C=C/c2cccc([N+](=O)[O-])c2)c1 | > 20% | Activity [3]: Active; Activity [4]: inactive; IC50 [5]: 0.32 mM; Activity [1]: Active
NC1CCC(NC2CCC(N)CC2)CC1 (configuration not stated) | > 20% | Activity [1]: Active
Cn1c(CCNC(=N)CSS(=O)(=O)O)nc2ccccc21 | inactive | –
CC(CC(=N)N)NC(=O)C1CCC(N)=N1 (configuration not stated) | inactive | –
NC(C(=O)O)C(O)c1c[nH]cn1 (configuration not stated) | inactive | –
C1CN=C(C2=NCCCN2)NC1 | inactive | –
CC1(C)N=C(N)N=C(N)N1c1cc(C(F)(F)F)cc(C(F)(F)F)c1 | inactive | –
CC1(C)N=C(N)N=C(N)N1c1cccc(OCc2cccc(N)c2)c1 | inactive | Activity [1]: Active
CN1C[C@@H]2[C@@H](N)N=C(N)N[C@@H]2C1(C)C | inactive | –
Nc1n[nH]c(=O)n2ncnc12 | inactive | –
CC1(C)N=C(N)N=C(N)N1c1cccc(OCC#N)c1 | > 20% | Activity [3]: Active; inhibition [6]: Active; Activity [1]: Active
NCCN1CCN=C1C1=NCCN1CCN | inactive | –
NC1=NS(=O)(=O)Nc2nn(-c3ccccc3)nc21 | inactive | –
Cn1c(N)nc2nc[nH]c2c1=O | inactive | –
Cc1nnc2c3nccnc3c(N)nn12 | inactive | –

Compound | Activity [2] | other results
NC[C@@H]1[C@@H](CN)[C@H]2C=C[C@@H]1CC2 | > 20% | –
Cn1cnc(N)c2ncnc1-2 | inactive | –
CC1(C)N=C(N)N=C(N)N1c1cccc(CCCCc2cccc(N)c2)c1 | > 20% | Activity [3]: Active; Activity [4]: inactive; IC50 [5]: 5.7 mM; Activity [1]: Active
C/C(=N\NC(=N)N)c1cnc(C)nc1C | inactive | –
CC(=O)c1ccc(/N=N/c2c(N)nc(N)nc2N)cc1 | > 20% | Activity [1]: Active
CC1(C)N=C(N)N=C(N)N1c1cccc(CO)c1 | inactive | –
Nc1nsc2nc3ccccc3cc12 | inactive | –
Nc1n[nH]c2cc(O)[nH]c(=O)c12 | > 20% | –
Cc1ccc(C(/C=C/c2ccccc2)=N/NC(=N)N)cc1 | > 20% | Activity [1]: Active
CC1(C)N=C(N)N=C(N)N1c1cccc(OCCOc2cccc(N)c2)c1 | inactive | Activity [1]: Active
N=C(NCCN)C(=N)NCCN | inactive | –
NC=C1C(=O)NC(=O)NC1=O | inactive | –
Cc1cnc2c(c1)CCCC2C(N)=S (configuration not stated) | > 20% | –
N=C(NC1=NCCN1)C(=N)NC1=NCCN1 | inactive | –
Nc1nc(N)c2cnnn2n1 | inactive | –
Nc1nc(N)n(Cc2ccc3c(c2)OCO3)n1 | inactive | –
N=C(NC1CCC(C2CCC(N)CC2)CC1)C(=N)NC1CCC(C2CCC(N)CC2)CC1 (configuration not stated) | > 20% | Activity [1]: Active

From ChEMBL document CHEMBL2396552, “Novel inhibitors of a Grb2 SH3C domain interaction identified by a virtual screen” (Bioorg Med Chem, 2013)
